This is a sample that favours compounds with a hit; in the whole collection about 1.5% have one here.
SIAE inh: human SIAE inhibitors, primary screen, biochemical, fluorescence polarization, FP-Rh probe, 1536-well HTS; Sialate O-acetylesterase (Homo sapiens), Q9HAT2; SIAE FP-Rh probe binding; inhibition, % at 9.66 µM; 0.69% of 370,000 active; AID 1053197, 2014;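 active means inhibition above a cutoff: mean of compounds within the control limits plus 3 SD of those, cut at about 17% in these data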;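 further: 0% = plate median of compound wells and 100% = probe without SIAE protein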
DAGLB inh: DAGLB lipase inhibitors, primary screen, biochemical, fluorescence, HTS | HEK293T DAGLB membrane lysate, EnzChek fluorogenic substrate | inhibition, % at 5.17 µM | 0.059% of 340,000 active | Diacylglycerol lipase-beta (Homo sapiens), Q8NCG7; in the data active means inhibition above about 34%;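 further: 0% = enzyme with vehicle and 100% = wells lacking enzyme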
Target sequence (Q8NCG7 whole entry, looked up): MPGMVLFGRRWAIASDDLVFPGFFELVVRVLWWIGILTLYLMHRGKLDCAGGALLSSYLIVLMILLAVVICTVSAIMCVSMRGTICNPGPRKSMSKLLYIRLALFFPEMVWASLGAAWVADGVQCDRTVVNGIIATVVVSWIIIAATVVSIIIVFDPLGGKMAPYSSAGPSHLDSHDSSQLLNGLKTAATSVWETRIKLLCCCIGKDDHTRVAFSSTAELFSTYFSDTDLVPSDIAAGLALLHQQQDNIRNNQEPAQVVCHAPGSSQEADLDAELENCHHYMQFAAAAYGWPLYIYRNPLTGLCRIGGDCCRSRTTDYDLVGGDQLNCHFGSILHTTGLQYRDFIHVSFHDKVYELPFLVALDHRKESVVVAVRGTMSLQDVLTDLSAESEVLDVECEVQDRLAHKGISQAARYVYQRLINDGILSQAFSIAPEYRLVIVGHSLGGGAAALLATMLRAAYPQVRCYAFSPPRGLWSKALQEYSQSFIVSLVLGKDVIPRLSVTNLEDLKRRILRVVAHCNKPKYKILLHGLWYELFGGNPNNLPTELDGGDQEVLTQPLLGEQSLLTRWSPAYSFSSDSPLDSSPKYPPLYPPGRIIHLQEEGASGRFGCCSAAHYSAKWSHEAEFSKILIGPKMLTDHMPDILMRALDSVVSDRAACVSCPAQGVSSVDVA
mABHD4 FP: ABHD4 inhibitors, primary screen, biochemical, fluorescence polarization, mouse; purified mABHD4, FP-Rh probe fluorescence polarization; AID 720543, 2013; 0.54% of 370,000 active; inhibition, % at 8.92 µM;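 active means inhibition exceeding the mean over every tested compound plus 3 SD, cut at about 30% in these data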;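 further: 0% = plate median of compound wells and 100% = S159A mutant with DMSO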
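Assay system: wild-type mouse ABHD4 protein; compound: single nominal dose of 8.92 µM, 0.89% DMSO final; schedule: 45 min + 60 min at 25 °C; measured by: FP readout, ex 525 nm / em 598 nm; evaluation: % inhibition of FP-Rh probe binding versus controls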
HTRA1 inh: HTRA1 serine protease inhibitors, primary screen, biochemical, fluorescence polarization, HTS. Q92743. recombinant HTRA1, FP-rhodamine activity-based probe. inhibition, % at 5.96 µM. 0.5% of 340,000 active. AID 504803, 2011; in the data active means inhibition above about 36%;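 further: 0% = enzyme with DMSO and 100% = wells lacking enzyme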
TCR CD3 inh: inhibitors of human TCR-CD3 interaction, primary screen, biochemical, fluorescence, TAMRA-labeled TCR probe; inhibition, % at 9.4 µM; 0.37% of 360,000 active; AID 651800, 2012; in the data active means inhibition above about 19%;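 further: recombinant mutant TCR 2C K166C tagged with TAMRA read by polarization; 0% = receptor in buffer alone and 100% = receptor with positive control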
SIAE confirm: human SIAE inhibitors, retest, confirmation, biochemical, fluorescence polarization, FP-Rh probe, triplicate; shares compounds with SIAE inh; SIAE FP-Rh activity-based probe; inhibition, % at 9.66 µM; 13% of 2,300 active;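 active means mean inhibition of the replicates above the hit cutoff set in the primary screen, cut at about 17% in these data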;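 further: 0% = SIAE with DMSO and probe and 100% = probe without SIAE; inhibitors lower polarization as more probe stays unbound to SIAE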
* hit, by the source's call; x = no result shown.

SMILES	SIAE inh	DAGLB inh	mABHD4 FP	HTRA1 inh	TCR CD3 inh	SIAE confirm
CCOc1ccc(OCc2ccc(C(=O)O)o2)cc1	39.4*	0.7	3.8	4.4	-2.9	-1.1
O=C(Cn1cnc2c(cnn2-c2ccccc2)c1=O)c1ccc(Cl)cc1	38.8*	-9.6	9.7	1.9	-5.3	-0.5
COc1ccc(/C=C/C(=O)NC(=S)Nc2cc([N+](=O)[O-])ccc2O)cc1OC	17.6*	14.3	12.1	6.3	50.4*	-5.0
COC(=O)c1cn(C)c2ccc(S(=O)(=O)N(C)C3CCCCC3)cc2c1=O	20.3*	-0.7	3.9	3.1	-6.2	-3.5
COc1ccc(CCNC(=O)Cn2nc(-c3ccccc3)ccc2=O)cc1	-7.5	x	4.6	x	x	x
CN(CCn1ccnc1)C(=O)CC1C(=O)NCCN1Cc1ccccc1C(F)(F)F (configuration not stated)	24.4*	2.2	-0.6	-1.7	4.6	-0.7
CC1CN(c2ccc(NC(=S)Nc3ccc(N4CC(C)OC(C)C4)cc3)cc2)CC(C)O1 (configuration not stated)	20.3*	1.6	23.6	13.8	-2.4	-3.8
COc1ccc(-c2nc(C)sc2CC(=O)O)cc1OC	18.0*	1.2	3.5	-1.2	3.9	3.6
COC(=O)[C@]12C[C@H](CC(=O)NCCC(C)C)C(=O)N(Cc3ccc(Cl)cc3Cl)C1=C[C@H](COCc1ccccc1)O[C@@H]2C	-2.8	x	-0.5	x	x	x
O=C(N[C@H](C(=O)N1CCC[C@H]1C(=O)NC1CCCC1)C1CCCCC1)C1CCCC1	2.0	x	2.1	x	2.4	x
CC(=O)c1cc(-c2ccc(S(C)(=O)=O)cc2)c(=O)n2c1CCC2	0.5	x	-0.9	x	x	x
Cc1ccc(C2(C)NC(=O)N(CC(=O)Nc3ccc4[nH]c(=O)[nH]c4c3)C2=O)cc1 (configuration not stated)	3.3	2.2	3.3	2.4	-1.5	x
COc1ccc(NC(=S)NCCN2CCOCC2)c(OC)c1	3.8	0.2	-4.0	5.0	4.8	x
CCN=C1SC(CC(=O)Nc2ccc(N3CCOCC3)cc2)C(=O)N1CC (configuration not stated)	18.9*	1.2	1.0	0.1	-7.2	-0.2
C[C@H]1C2CC(OC(=O)NCc3ccccc3)C(C2)[C@H]2CCCCN21 (some centres not stated)	-5.5	x	2.6	x	x	x
CC(=O)c1cccc(N(C(=O)c2ccco2)C(C(=O)NC2CCCCC2)c2ccc(C)o2)c1 (configuration not stated)	19.3*	-2.1	-1.1	1.7	-1.5	-7.8
O=C(NC(C(=O)N1CCCC1C(=O)NC1CCCC1)c1ccccc1)c1cccs1 (configuration not stated)	-3.5	x	6.2	x	-2.0	x
Cc1cccc(C(=O)NCC(=O)NC(C)CCc2ccccc2)c1 (configuration not stated)	19.8*	1.2	-2.6	-4.4	7.4	-1.2
COC(=O)c1cc2c(c3c4cc(F)ccc4n(S(=O)(=O)c4ccc(OC)cc4)c13)C(=O)N(C)C2	-3.2	x	-9.3	x	0.0	x
O=C(NC1CCCC1)C1CSCCS(=O)(=O)N1Cc1ccc(F)cc1 (configuration not stated)	4.5	x	1.1	x	x	x
CCCc1c(C(=O)NNc2ccccc2OC)cnn1-c1ccccc1	18.2*	0.9	2.9	8.7	-6.4	2.9
COc1ccc(Oc2coc3cc(OC(=O)N4CCOCC4)ccc3c2=O)cc1	-6.5	1.2	-4.8	-1.7	-4.2	x
CCOC(=O)C1=C(CS(=O)(=O)c2ccc(F)cc2)NC(=O)NC1c1cc(OC)c(O)c(OC)c1 (configuration not stated)	7.5	-3.8	-0.5	1.7	5.0	x
O=C(NCc1ccccn1)C(=O)NCC1OCCN1S(=O)(=O)c1ccc(F)cc1 (configuration not stated)	19.4*	-3.9	0.1	3.9	-0.3	4.5
COc1ccccc1NC(=O)Nc1nc(CC(=O)Nc2ccc(N(C)C)cc2)cs1	27.0*	4.9	23.5	20.8	-1.1	0.1
SMILES	SIAE inh	DAGLB inh	mABHD4 FP	HTRA1 inh	TCR CD3 inh	SIAE confirm
C=CCOc1ccccc1CNc1ccccc1C	19.7*	-4.7	9.5	9.3	-2.8	2.4
Cc1ccccc1C(=O)N[C@@H](Cc1cccnc1)C(=O)N1CCC[C@H]1C(=O)NCCc1ccccc1Cl	-0.4	x	6.0	x	-6.1	x
CC(=O)CSc1ccc(S(=O)(=O)N2CCN(C)CC2)cn1	23.4*	-2.9	-0.8	0.6	-1.2	-2.0
CCOC(=O)C1=CCN(S(=O)(=O)c2ccc(C)cc2)C1c1cccc(Br)c1 (configuration not stated)	4.4	x	-12.9	x	-5.5	x
O=C(Nc1ccc(Nc2ccccc2)cc1)c1cc([N+](=O)[O-])ccc1Cl	24.0*	5.6	1.9	21.8	2.4	8.5
CCC(c1nnc(SCC(=O)NC2CCCCC2)n1Cc1ccccc1)N(C)C (configuration not stated)	19.2*	1.6	-1.2	-1.4	-6.1	1.0
COC(=O)C1CCCCN1C(=O)c1ccc2oc(C(C)C)nc2c1 (configuration not stated)	17.1*	-2.3	3.1	0.6	0.2	6.0
COc1ccc(S(=O)(=O)N2CCCC2)cc1C(=O)O	18.2*	-1.8	0.0	8.1	2.1	0.0
CC(C)CN(C(=O)C1CC1)C1CCS(=O)(=O)C1 (configuration not stated)	-1.4	1.6	-11.3	2.3	-1.9	x
CC(CNC(=O)CN1C(=O)NC2(CCOc3ccccc32)C1=O)c1ccccc1 (configuration not stated)	82.5*	3.2	5.6	-2.8	4.8	-2.4
CCCCNc1c(-c2ccc(OC)c(SC3CCCCC3)c2)nc2cnccn12	x	-3.3	x	-2.5	x	x
COC(=O)[C@]12C[C@H](CC(=O)N3CCC(c4ccccc4)CC3)C(=O)N(Cc3ccccc3)C1=C[C@H](C1CCCC1)O[C@@H]2C	-2.9	x	3.7	x	-4.8	x
COc1ccc2cc(C=O)n(C)c2c1	2.2	-1.4	6.3	-1.7	-8.6	x
CCS(=O)(=O)Nc1ccc2c(c1)C(=O)N(C)[C@@H]1CC[C@H](CC(=O)NCCCN3CCOCC3)O[C@H]1CO2	18.1*	x	-3.5	x	x	18.8*
COP(=O)(O)C[C@@H]1CCc2cc(C)cc([C@H](CC(C)C)NC(=O)OCc3ccccc3)c2O1	2.2	x	-3.5	x	x	x
CC(=O)Nc1ccc(NC(=O)C(C)OC(=O)COc2ccc(Nc3ccccc3)cc2)cc1 (configuration not stated)	22.7*	0.7	7.8	12.2	-0.2	8.1
COC(=O)[C@]12C[C@H](CC(=O)N3CCN(C(=O)C4CC4)CC3)C(=O)N(CCC3=CCCCC3)C1=C[C@H](COCc1ccccc1)O[C@@H]2C	1.4	x	2.5	x	-2.6	x
CCC1NC(=O)c2cc3ccccc3cc2-n2c1nc1cc(C)cc(C)c1c2=O (configuration not stated)	17.3*	1.1	-3.7	-23.6	-2.9	-0.9
CN(C)C1=C(Cl)C(=O)N(c2ccc(Cl)c(Cl)c2)C1=O	18.8*	6.8	4.9	-62.1	0.1	0.8
COc1ccccc1C1CC(c2ccco2)=NN1c1ccccc1 (configuration not stated)	17.2*	-2.2	2.6	9.6	2.1	-1.6
O=C(OCC#CCSc1nnc(-c2cccc3ccccc23)o1)c1sccc1Cl	2.8	x	0.1	x	x	x
S=C(NCCCn1ccnc1)Nc1cccc(Cl)c1	20.5*	0.0	-1.1	-0.3	7.2	-0.2

Screens deposited in PubChem by The Scripps Research Institute Molecular Screening Center.
